According to ChEMBL document CHEMBL3585269, “Simple structural modifications confer cytotoxicity to allobetulin” (Bioorg Med Chem, 2015):

Assays:
A2780 = assay: Cytotoxicity against human A2780 cells by SRB assay; type: functional, cell-based
In short: (§1)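 Photometric sulforhodamine B (SRB) read-out after 96 h of compound treatment. EC50 values are averaged from three independent experiments, each run in triplicate, and reported with a 95% confidence interval. The assay has an upper cut-off.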

8505C = assay: Cytotoxicity against human 8505C cells by SRB assay; type: functional, cell-based; in short: as §1
MCF7 = assay: Cytotoxicity against human MCF7 cells by SRB assay; type: functional, cell-based; in short: as §1
HT-29 = assay: Cytotoxicity against human HT-29 cells by SRB assay; type: functional, cell-based; in short: as §1
[1] = Cytotoxicity against human 518A2 cells by SRB assay; type: functional, cell-based; in short: as §1
A549 = assay: Cytotoxicity against human A549 cells by SRB assay; type: functional, cell-based; in short: as §1
[2] = Cytotoxicity against mouse NIH/3T3 cells by SRB assay; type: cell-based; conditions: NIH3T3
[3] = Homo sapiens, A2780, read-out: EC50
[4] = Homo sapiens, 8505C, read-out: EC50
[5] = Homo sapiens, MCF7, read-out: EC50
[6] = Homo sapiens, HT-29, read-out: EC50
[7] = Homo sapiens, 518A2, read-out: EC50
[8] = Homo sapiens, A549, read-out: EC50

| SMILES | EC50 (A2780; [3]) | EC50 (8505C; [4]) | EC50 (MCF7; [5]) | EC50 (HT-29; [6]) | EC50 [1, 7] | EC50 (A549; [8]) | EC50 (A2780; a2780) | EC50 (8505C; 8505c) | EC50 (MCF7; mcf7) | EC50 (HT-29; ht-29) | EC50 ([1]; 518a2) | EC50 (A549; a549) | EC50 [2] |
| --- | --- | --- | --- | --- | --- | --- | --- | --- | --- | --- | --- | --- | --- |
| C=C(C)[C@@H]1CC[C@]2(C)[C@H](CC[C@@H]3[C@H]4[C@H]5OC[C@@]4(CCC5(C)C)CC[C@]32C)[C@@]1(C)CCC(=O)OCCC | > 30 µM | > 30 µM | > 30 µM | > 30 µM | > 30 µM | > 30 µM |  |  |  |  |  |  |  |
| C=C(C)[C@@H]1CC[C@]2(C)[C@H](CC[C@@H]3[C@H]4[C@H]5OC[C@@]4(CCC5(C)C)CC[C@]32C)[C@@]1(C)CCC(=O)OCc1ccccc1 |  |  |  |  |  |  | ND(Insoluble) | ND(Insoluble) | ND(Insoluble) | ND(Insoluble) | ND(Insoluble) | ND(Insoluble) |  |
| CCOC(=O)C[C@]1(C)[C@H]2CC[C@@H]3[C@H]4[C@H]5OC[C@@]4(CCC5(C)C)CC[C@@]3(C)[C@]2(C)CC[C@H]1C(C)(C)C(=O)OCC | 18.9 µM | 24.6 µM | 26.1 µM | 17.6 µM | 26.1 µM | 5.9 µM |  |  |  |  |  |  | 25 µM |
| C=C(C)[C@@H]1CC[C@]2(C)[C@H](CC[C@@H]3[C@H]4[C@H]5OC[C@@]4(CCC5(C)C)CC[C@]32C)[C@@]1(C)CCC#N | > 30 µM | > 30 µM | > 30 µM | > 30 µM | 25.7 µM | 21.5 µM |  |  |  |  |  |  |  |
| CC1(C)CC[C@]23CC[C@]4(C)[C@H](CC[C@@H]5[C@@](C)(CC(=O)O)[C@H](C(C)(C)C(=O)O)CC[C@]54C)[C@H]2[C@H]1OC3 |  |  |  |  |  |  | ND(Insoluble) | ND(Insoluble) | ND(Insoluble) | ND(Insoluble) | ND(Insoluble) | ND(Insoluble) |  |
| C=CCOC(=O)CC[C@]1(C)[C@H]2CC[C@@H]3[C@H]4[C@H]5OC[C@@]4(CCC5(C)C)CC[C@@]3(C)[C@]2(C)CC[C@H]1C(=C)C | > 30 µM | > 30 µM | > 30 µM | > 30 µM | > 30 µM | > 30 µM |  |  |  |  |  |  |  |
| C=C(C)[C@@H]1CC[C@]2(C)[C@H](CC[C@@H]3[C@H]4[C@H]5OC[C@@]4(CCC5(C)C)CC[C@]32C)[C@@]1(C)CCC(=O)OCCCC | > 30 µM | > 30 µM | > 30 µM | > 30 µM | > 30 µM | > 30 µM |  |  |  |  |  |  |  |
| CC1(C)CC[C@]23CC[C@]4(C)[C@H](CC[C@@H]5[C@@](C)(CC(=O)OCc6ccccc6)[C@H](C(C)(C)C(=O)OCc6ccccc6)CC[C@]54C)[C@H]2[C@H]1OC3 |  |  |  |  |  |  | ND(Insoluble) | ND(Insoluble) | ND(Insoluble) | ND(Insoluble) | ND(Insoluble) | ND(Insoluble) |  |
| C=C(C)[C@@H]1CC[C@]2(CO)CC[C@]3(C)[C@H](CC[C@@H]4[C@@]5(C)CC[C@H](O)C(C)(C)[C@@H]5CC[C@]43C)[C@@H]12 [BETULIN] | 29.3 µM | > 30 µM | 24.4 µM | > 30 µM | 28.8 µM | 20.6 µM |  |  |  |  |  |  |  |
| CC1(C)CC[C@]23CC[C@]4(C)[C@H](CC[C@@H]5[C@@]6(C)C=C(O)C(=O)C(C)(C)[C@@H]6CC[C@]54C)[C@H]2[C@H]1OC3 | > 30 µM | > 30 µM | > 30 µM | > 30 µM | > 30 µM | 23.3 µM |  |  |  |  |  |  |  |
| C#CCOC(=O)CC[C@]1(C)[C@H]2CC[C@@H]3[C@H]4[C@H]5OC[C@@]4(CCC5(C)C)CC[C@@]3(C)[C@]2(C)CC[C@H]1C(=C)C | > 30 µM | > 30 µM | > 30 µM | > 30 µM | > 30 µM | > 30 µM |  |  |  |  |  |  |  |
| COC(=O)C[C@]1(C)[C@H]2CC[C@@H]3[C@H]4[C@H]5OC[C@@]4(CCC5(C)C)CC[C@@]3(C)[C@]2(C)CC[C@H]1C(C)(C)C(=O)OC | 18.1 µM | 27.1 µM | 29.4 µM | 17.5 µM | 29.4 µM | > 30 µM |  |  |  |  |  |  |  |
| C=C(C)[C@@H]1CC[C@]2(C)[C@H](CC[C@@H]3[C@H]4[C@H]5OC[C@@]4(CCC5(C)C)CC[C@]32C)[C@@]1(C)CCC(=O)OCC | > 30 µM | > 30 µM | > 30 µM | > 30 µM | > 30 µM | > 30 µM |  |  |  |  |  |  |  |
| C=C(C)[C@@H]1CC[C@]2(C)[C@H](CC[C@@H]3[C@H]4[C@H]5OC[C@@]4(CCC5(C)C)CC[C@]32C)[C@@]1(C)CCC(=O)OC | > 30 µM | > 30 µM | > 30 µM | > 30 µM | > 30 µM | > 30 µM |  |  |  |  |  |  |  |
| CCCOC(=O)C[C@]1(C)[C@H]2CC[C@@H]3[C@H]4[C@H]5OC[C@@]4(CCC5(C)C)CC[C@@]3(C)[C@]2(C)CC[C@H]1C(C)(C)C(=O)OCCC | 22.4 µM | > 30 µM | > 30 µM | 27 µM | > 30 µM | > 30 µM |  |  |  |  |  |  |  |
| CCCCOC(=O)C[C@]1(C)[C@H]2CC[C@@H]3[C@H]4[C@H]5OC[C@@]4(CCC5(C)C)CC[C@@]3(C)[C@]2(C)CC[C@H]1C(C)(C)C(=O)OCCCC | > 30 µM | > 30 µM | > 30 µM | > 30 µM | > 30 µM | > 30 µM |  |  |  |  |  |  |  |
| CC1(C)CC[C@]23CC[C@]4(C)[C@H](CC[C@@H]5[C@@]6(C)CC[C@H](O)C(C)(C)[C@@H]6CC[C@]54C)[C@H]2[C@H]1OC3 [ALLOBETULIN] | > 30 µM | > 30 µM | > 30 µM | > 30 µM | > 30 µM | > 30 µM |  |  |  |  |  |  |  |
| C#CCOC(=O)C[C@]1(C)[C@H]2CC[C@@H]3[C@H]4[C@H]5OC[C@@]4(CCC5(C)C)CC[C@@]3(C)[C@]2(C)CC[C@H]1C(C)(C)C(=O)OCC#C | 12.5 µM | 18.7 µM | 27.2 µM | 15.7 µM | 17.4 µM | 21.1 µM |  |  |  |  |  |  |  |
| CC1(C)CC[C@]23CC[C@]4(C)[C@H](CC[C@@H]5[C@@]6(C)CC[C@@H](N)C(C)(C)[C@@H]6CC[C@]54C)[C@H]2[C@H]1OC3 | 12.9 µM | 15.5 µM | 15.2 µM | 6.8 µM | 10.2 µM | 12.6 µM |  |  |  |  |  |  | 15.9 µM |
| CC1(C)CC[C@]23CC[C@]4(C)[C@H](CC[C@@H]5[C@@]6(C)CC/C(=N\O)C(C)(C)[C@@H]6CC[C@]54C)[C@H]2[C@H]1OC3 |  |  |  |  |  |  | ND(Insoluble) | ND(Insoluble) | ND(Insoluble) | ND(Insoluble) | ND(Insoluble) | ND(Insoluble) |  |
| CC1(C)CC[C@]23CC[C@]4(C)[C@H](CC[C@@H]5[C@@]6(C)CCC(=O)OC(C)(C)[C@@H]6CC[C@]54C)[C@H]2[C@H]1OC3 | > 30 µM | > 30 µM | > 30 µM | > 30 µM | > 30 µM | > 30 µM |  |  |  |  |  |  |  |
| C=C(C)[C@@H]1CC[C@]2(C)[C@H](CC[C@@H]3[C@H]4[C@H]5OC[C@@]4(CCC5(C)C)CC[C@]32C)[C@@]1(C)CCC(=O)O |  |  |  |  |  |  | ND(Insoluble) | ND(Insoluble) | ND(Insoluble) | ND(Insoluble) | ND(Insoluble) | ND(Insoluble) |  |
| C=CCOC(=O)C[C@]1(C)[C@H]2CC[C@@H]3[C@H]4[C@H]5OC[C@@]4(CCC5(C)C)CC[C@@]3(C)[C@]2(C)CC[C@H]1C(C)(C)C(=O)OCC=C | 22.7 µM | > 30 µM | > 30 µM | 29.2 µM | > 30 µM | > 30 µM |  |  |  |  |  |  |  |
| CC1(C)CC[C@]23CC[C@]4(C)[C@H](CC[C@@H]5[C@@]6(C)CC[C@H](N)C(C)(C)[C@@H]6CC[C@]54C)[C@H]2[C@H]1OC3 | 6.6 µM | 7.8 µM | 10.4 µM | 6.2 µM | 5.4 µM | 7.3 µM |  |  |  |  |  |  | 7.3 µM |
